Data on one compound can be found in ChEMBL document CHEMBL4265879, “Novel, potent, selective and brain penetrant vasopressin 1b receptor antagonists” (Bioorg Med Chem Lett, 2018).

Series [1] concerns Rattus norvegicus. The experiment in a line: Antidepressant like activity in Sprague-Dawley rat assessed as swimming time at 3 mg/kg, ip administered at 24, 4 and 0.5 hrs prior to test by forced swimming test. The format is functional. Put shortly: (§1)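 Rat forced swim test. Drug given intraperitoneally at 3 mg/kg, dosed 24, 4 and 0.5 h before testing. Floating, swimming and climbing times were scored. Nomifensine served as positive control. Data reported as mean ± SEM.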

Series [2] can be described thus: Intrinsic clearance in rat liver microsomes. Conditions: read-out: CLH. The format is ADME, microsome. Put shortly: (§2)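 Intrinsic clearance was measured in human and rat liver microsomes, in µL/min/mg. Values are means of at least two experiments.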
In general terms: Liver microsomes are a subcellular fraction often used to study metabolism.

Series [3] can be described thus: Oral bioavailability in rat at 10 mg/kg. Type of series: ADME, organism-based. Conditions: in vivo. Put shortly:
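Rat oral dosing, at 10 or 5 mg/kg depending on compound. Oral bioavailability (%) was calculated.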

A short description of series [4]: Ratio of AUC in rat brain to plasma at 10 mg/kg, ip measured after 8 hrs. The format is ADME, organism-based. Conditions: read-out: Ratio AUC. Put shortly: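 Rats were dosed 10 mg/kg intraperitoneally. Brain and plasma AUC were taken over an 8 h period, and the brain:plasma ratio was calculated from them.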
The species named for series [5] is Homo sapiens. As to the kind of experiment: Selectivity index, ratio of Ki for human vasopressin V1a receptor to Ki for human vasopressin V1b receptor. Put shortly: (§3)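 Selectivity was calculated from human receptor Ki values as Ki hOT/Ki hV1b or Ki hV1a/Ki hV1b. Each Ki is the mean of at least two experiments (MSR 2.8).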
A short description of series [6]: Elimination half life in rat at 2 mg/kg, iv. Type of series: ADME, organism-based. As to conditions: in vivo, read-out: beta t1/2 (converted). Put shortly:
(§4)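 Rat PK after a 2 mg/kg intravenous dose. Plasma clearance (L/h/kg), terminal half-life (h) and steady-state volume of distribution (L/kg) were derived.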

The nature of series [7]: Clearance in rat plasma at 2 mg/kg, iv. Type of series: ADME, organism-based. Put shortly:
as §4

A short description of series [8]: Intrinsic clearance in human liver microsomes. The format is ADME, microsome. Conditions: read-out: CLH. In short, it runs like this: as §2
For series [9], the species on record is Homo sapiens. The experiment in a line: Selectivity index, ratio of Ki for human oxytocin receptor to Ki for human vasopressin V1b receptor. Put shortly:
as §3

Series [10] in a line: Volume of distribution at steady state in rat at 2 mg/kg, iv. Type of series: ADME, organism-based. Conditions: in vivo, read-out: Vdss. Put shortly:
as §4

The subject of series [11] is Rattus norvegicus. The experiment in a line: Antidepressant like activity in Sprague-Dawley rat assessed as floating time at 3 mg/kg, ip administered at 24, 4 and 0.5 hrs prior to test by forced swimming test. Type of series: functional. Put shortly:
as §1

The subject of series [12] is Rattus norvegicus. As to the kind of experiment: Antidepressant like activity in Sprague-Dawley rat assessed as climbing time at 3 mg/kg, ip administered at 24, 4 and 0.5 hrs prior to test by forced swimming test. The format is functional. In short, it runs like this:
as §1

The target in the next series is T1, Vasopressin V1b receptor (Homo sapiens, UniProt P47901).
T1 sequence (P47901 whole entry): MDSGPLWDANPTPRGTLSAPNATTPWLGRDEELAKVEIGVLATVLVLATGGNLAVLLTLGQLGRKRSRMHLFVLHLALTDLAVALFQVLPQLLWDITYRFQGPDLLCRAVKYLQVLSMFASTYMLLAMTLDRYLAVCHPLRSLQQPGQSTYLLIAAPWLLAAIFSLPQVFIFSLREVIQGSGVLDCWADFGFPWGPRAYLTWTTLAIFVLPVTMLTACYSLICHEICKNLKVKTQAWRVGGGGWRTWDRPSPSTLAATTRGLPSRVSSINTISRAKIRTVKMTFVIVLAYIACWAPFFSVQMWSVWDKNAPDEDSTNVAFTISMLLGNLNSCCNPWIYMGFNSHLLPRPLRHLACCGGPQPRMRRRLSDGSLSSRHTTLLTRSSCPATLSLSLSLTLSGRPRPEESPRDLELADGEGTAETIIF
The experiment in a line: Displacement of [3H]AVP from human vasopressin V1b receptor expressed in CHO cell membranes after 60 mins by TopCount microplate scintillation counting method. In general terms: Loss of bound radioactivity is the signal in a displacement assay; it reports binding, not function.

Turning to `CCOc1ccc(OC)cc1C1(N2CCN(c3ccncc3)CC2)C(=O)N(S(=O)(=O)c2cccc3cccnc23)c2ccc(C#N)cc21` (stereo not drawn), the Time in the series on Rattus norvegicus [1] came to 12.46 s; with Rattus norvegicus [11] it was 159.15 s; in the series on Rattus norvegicus [12], 125.69 s. Besides, the microsomal CLint in series [2] amounted to 210 µL/min/mg; in series [8], 170 µL/min/mg. For the same compound, the bioavailability (as a rule, the share of a dose that reaches the circulation, judged against a reference dose that is usually intravenous) in series [3] was found to be 18%. Besides, the Kp at 8 h in series [4] came to 1.4. In addition, the figures for the Ratio Ki in the series listed under Homo sapiens [5] and in the series listed under Homo sapiens [9] were 79 and 34, respectively. Moreover, the half-life in series [6] was 2.4 h. Moreover, in series [7], the clearance – broadly, the rate of elimination divided by the concentration – was 46.7 mL/min/kg. The Vd in [10] was found to be 10 L/kg. On Vasopressin V1b receptor, the Ki (usually a measure of affinity in units of concentration, obtained from inhibition or displacement) stood at 5 nM.
